Four compounds from paper PMC4486249 (Journal of medicinal chemistry, 2010) can be followed below.

The structures appear in SMILES notation. “Also recorded” adds a separate entry of the source. Where a SMILES comes first, the peptide text is derived from it.

Data set [1] has as its system HIV-1HXB2 in MT-4 Luc cells. Kind of data set: MT-4 Luc assay, protection from HIV-1-induced cell death. It counts as cell-based. The following applies: for IC50 of inhibition of HIV-1 replication in cells: MT-4 Luc cell system, in words; for inhibitory effect against HIV-1 replication: MT-4 Luc cells infected with HIV-1, luciferase signal, various concentrations (Figure 4).

Data set [2] addresses RT-associated RNase H (Human immunodeficiency virus type 1 group M subtype B, UniProt P04585). As to the kind of experiment: RT-associated RNase H activity assay. Format: biochemical, HIV-1.
For data set [3], the system named is MT-4 Luc cells. To be noted: MT-4 Luc system (Figure 4).
The test system of data set [4] is X4-tropic HIV-1HXB2 on MT-4 cells. As to the kind of experiment: HIV-1 replication kinetics in MT-4 cells. It counts as cell-based. To be noted: 0.5 μM peptide, replication kinetics (Figure 5B). The essentials:
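MT-4 cells (1×10^5) were exposed to HIV-1HXB2-containing culture supernatant (ca. 0.2-50 ng p24) for 30 min at room temperature, then washed and cultured with or without 0.5 μM test peptide. Supernatants were collected at several time points, with cells passaged if necessary. Replication was read out as p24 antigen levels measured by ELISA.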

As a reminder, the IC50 is the midpoint of a concentration-inhibition curve. A higher IC50 goes with weaker potency.

Take `CC(=O)N[C@@H](CC(C)C)C(=O)N[C@@H](CCC(N)=O)C(=O)N[C@@H](CCC(N)=O)C(=O)N[C@@H](CC(C)C)C(=O)N[C@@H](CC(C)C)C(=O)N[C@@H](Cc1ccccc1)C(=O)N[C@@H](CCCNC(=N)N)C(=O)N[C@@H](CCCNC(=N)N)C(=O)N[C@@H](CCCNC(=N)N)C(=O)N[C@@H](CCCNC(=N)N)C(=O)N[C@@H](CCCNC(=N)N)C(=O)N[C@@H](CCCNC(=N)N)C(=O)N[C@@H](CCCNC(=N)N)C(=O)N[C@@H](CCCNC(=N)N)C(N)=O` [Vpr-1 R8] (Ac-LQQLLFRRRRRRRR-NH2): the antiviral effect entry in data set [1] (MT-4 Luc cells, at a concentration of 20 μM) is “weak antiviral effect”.
As for `CC[C@H](C)[C@H](NC(=O)[C@H](C)NC(=O)[C@H](CCC(=O)O)NC(C)=O)C(=O)N[C@H](C(=O)N[C@@H](CCCNC(=N)N)C(=O)N[C@H](C(=O)N[C@@H](CC(C)C)C(=O)N[C@@H](CCC(N)=O)C(=O)N[C@@H](CCC(N)=O)C(=O)N[C@@H](CC(C)C)C(=O)N[C@@H](CC(C)C)C(=O)N[C@@H](Cc1ccccc1)C(=O)N[C@H](C(=O)N[C@@H](Cc1c[nH]cn1)C(=O)N[C@@H](Cc1ccccc1)C(=O)N[C@@H](CCCNC(=N)N)C(=O)N[C@H](C(=O)NCC(=O)N[C@@H](CCCNC(=N)N)C(=O)N[C@@H](CCCNC(=N)N)C(=O)N[C@@H](CCCNC(=N)N)C(=O)N[C@@H](CCCNC(=N)N)C(=O)N[C@@H](CCCNC(=N)N)C(=O)N[C@@H](CCCNC(=N)N)C(=O)N[C@@H](CCCNC(=N)N)C(=O)N[C@@H](CCCNC(=N)N)C(N)=O)[C@@H](C)CC)[C@@H](C)CC)[C@@H](C)CC)[C@@H](C)CC` [Vpr-4 R8], in data set [1], the “IC50 of inhibition of HIV-1 replication in cells” value is reported as “submicromolar” and the “inhibitory effect against HIV-1 replication” value is listed as “significant inhibitory effects”. Moreover, in data set [2], the IC50 is over 0.5 µM.
`CC[C@H](C)[C@H](NC(=O)[C@H](CCCNC(=N)N)NC(=O)[C@H](Cc1ccccc1)NC(=O)[C@H](Cc1cnc[nH]1)NC(=O)[C@@H](NC(=O)[C@H](Cc1ccccc1)NC(=O)[C@H](CC(C)C)NC(=O)[C@H](CC(C)C)NC(=O)[C@H](CCC(N)=O)NC(=O)[C@H](CCC(N)=O)NC(=O)[C@H](CC(C)C)NC(C)=O)[C@@H](C)CC)C(=O)NCC(=O)N[C@@H](CCCNC(=N)N)C(=O)N[C@@H](CCCNC(=N)N)C(=O)N[C@@H](CCCNC(=N)N)C(=O)N[C@@H](CCCNC(=N)N)C(=O)N[C@@H](CCCNC(=N)N)C(=O)N[C@@H](CCCNC(=N)N)C(=O)N[C@@H](CCCNC(=N)N)C(=O)N[C@@H](CCCNC(=N)N)C(N)=O` [Vpr-3 R8]: the “cytotoxicity, comparison” value in data set [3] is “less cytotoxic than Vpr-4 R8”. In data set [1], the “IC50 of inhibition of HIV-1 replication in cells” value was “submicromolar” and the “inhibitory effect against HIV-1 replication” value is “significant inhibitory effects”. In addition, in data set [4], the “replication of HIV-1HXB2” value is “quite low; also recorded: extensively suppressed”. Also, the IC50 in data set [2] is over 0.5 µM.
With `CC[C@H](C)[C@H](NC(C)=O)C(=O)N[C@@H](Cc1c[nH]cn1)C(=O)N[C@@H](Cc1ccccc1)C(=O)N[C@@H](CCCNC(=N)N)C(=O)N[C@H](C(=O)NCC(=O)N[C@@H](CCCNC(=N)N)C(=O)N[C@@H](CCCNC(=N)N)C(=O)N[C@@H](CCCNC(=N)N)C(=O)N[C@@H](CCCNC(=N)N)C(=O)N[C@@H](CCCNC(=N)N)C(=O)N[C@@H](CCCNC(=N)N)C(=O)N[C@@H](CCCNC(=N)N)C(=O)N[C@@H](CCCNC(=N)N)C(N)=O)[C@@H](C)CC` [Vpr-2 R8] (Ac-IHFRIGRRRRRRRR-NH2), in data set [1] (MT-4 Luc cells, below concentrations of 20 μM), the anti-HIV-1 activity entry is reported as “no significant anti-HIV-1 activity”.
